# CHO parental Ca = signal in parental CHO cells, OX1R antagonist counter-screen; parental CHO-K1, ATP-induced calcium, Fluo-8 fluorescence; inhibition, % at 5.6 µM; 0.63% of 330,000 active;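 active means inhibition above that plate's mean sample inhibition plus 3 SD, cut at about 26% in these data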
#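 Measured by: calcium-sensitive Fluo-8 fluorescence / Test system: CHO parental line / Controls: ATP-challenged DMSO wells low, unchallenged DMSO wells high / Measure: % inhibition / Compound: single nominal dose of 5.6 µM per compound / Replicates: single well per compound, no replicates / Reagent: ATP as calcium-mobilizing challenge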
# OX1R antag-1 = human HCRTR1 antagonism; CHO/OX1R cells, Fluo-8 calcium fluorescence, orexin A; O43613; 0.43% of 330,000 active; inhibition, % at 5 µM;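 active means inhibition above its plate's threshold, mean inhibition of all tested compounds on the plate plus 3 SD, cut at about 37% in these data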
# TAAR1 antag = human TAAR1 antagonism; inhibition, % at 3 µM; CHO RD-HGA16 TAAR1, Fluo-8 calcium fluorescence, antagonist; Q96RJ0; 1.5% of 360,000 active;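 active means inhibition above a per-plate cutoff, the mean inhibition of test compounds on that plate plus 3 SD, cut at about 49% in these data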
#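 Test system – hTAAR1-expressing CHO RD-HGA16 cells, Gα16-coupled · Reagent – β-PEA at EC80 concentration, post-compound challenge · Compound dosing – 3 µM, single point · Timing – 140 s kinetic read after compound, 140 s after agonist · Detection – Fluo-8 intracellular calcium dye fluorescence, real-time kinetic reads · Control set – DMSO and EC80 PEA controls · Repeats – n of 1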
# GalR3 antag = blocks the human galanin receptor 3. O60755. HEK293 GalR3-CNG cAMP membrane potential fluorescence; galR3 body fused to GalR1 C-terminus. inhibition, % at 3 µM. 0.44% of 360,000 active. AID 651719;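 active means inhibition above the screen-wide average plus 3 SD, cut at about 13% in these data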;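 further: forskolin and galanin both at EC90 stimulate the cells; cAMP rise reported by CNG channel membrane potential dye signal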
# Target sequence (O60755 1-299 limits assumed): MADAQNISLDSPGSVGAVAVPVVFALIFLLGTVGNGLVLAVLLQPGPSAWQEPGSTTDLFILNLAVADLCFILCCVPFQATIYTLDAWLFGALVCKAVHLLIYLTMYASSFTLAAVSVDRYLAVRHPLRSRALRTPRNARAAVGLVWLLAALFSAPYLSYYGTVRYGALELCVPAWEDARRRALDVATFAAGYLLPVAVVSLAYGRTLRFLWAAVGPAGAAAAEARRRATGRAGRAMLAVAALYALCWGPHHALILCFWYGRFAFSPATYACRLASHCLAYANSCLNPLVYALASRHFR
# TAAR1 agonist = human TAAR1 agonism; Q96RJ0; CHO RD-HGA16 TAAR1, Fluo-8 calcium fluorescence; vehicle wells 0%, saturating PEA agonist 100%; activation, % at 3 µM; 0.99% of 360,000 active; AID 624467;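 active means activation above the mean activation of all test compounds in the run plus 3 SD, cut at about 38% in these data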
#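 System: CHO-derived RD-HGA16 cells with stable Gα16 and human TAAR1. Times: 17-24 h plating, Fluo-8 75 min 37 °C, 30 min RT. Measured by: calcium-sensitive Fluo-8 signal, excitation 470-495, emission 515-575 nm. Read-out basis: % activation relative to PEA EC100 response. Control set: DMSO and PEA EC100. Repeats: no replicates (n 1).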
# OX1R antag-2 = antagonists of human orexin 1 receptor (OX1R); OX1R-expressing cells, FRET antagonist read-out; inhibition, % at 6.6 µM; O43613; 1.8% of 330,000 active; in the data active means inhibition mostly above about 38%, no sharp cut-off; inactive means mostly below about 40%
# Hits are given with their value; . = inactive; / = not tested or not shown. Shown are actives, neighbours in structure and some others; about 4.2% of the full set was active somewhere.
SMILES,CHO parental Ca,OX1R antag-1,TAAR1 antag,GalR3 antag,TAAR1 agonist,OX1R antag-2
Cn1nc(C(=O)Nc2nc3ccc(S(C)(=O)=O)cc3s2)ccc1=O,.,.,.,.,.,.
Cc1ccc(C(=O)N/N=C\c2ccc(-c3ccc([N+](=O)[O-])cc3)o2)cn1,.,.,.,.,.,.
COCCOC(=O)c1c(C)nc(SCC(=O)Nc2cccc3ccccc23)c(C#N)c1-c1ccco1,.,.,51,.,.,.
CSCCC(C(=O)OCC(=O)c1ccc(C)c(C)c1)N1C(=O)c2cc(Cl)c(Cl)cc2C1=O (configuration not stated),.,.,.,.,.,.
O=C(OCc1ccc(F)cc1)c1ccc2c(c1)-c1ccccc1C2=O,.,.,.,.,.,.
COc1cccc(/C=C/C(=O)OCC(=O)c2c[nH]c3ccccc23)c1OC,.,.,54,.,.,.
COC(=O)C(Cc1cnc(Cl)s1)(C(=O)OC)c1ccccc1[N+](=O)[O-],.,.,.,.,.,.
Cc1cccc(OCCCC(=O)Nc2ccc(N3CCCCC3)cc2)c1,.,.,64,.,73,.
CCN(C(=O)CN1C(=O)c2ccc([N+](=O)[O-])cc2C1=O)C1CCCCC1,.,.,.,.,.,56
CCC(=O)NC1=C(NC(C)c2ccccc2)C(=O)c2ccccc2C1=O (configuration not stated),.,.,.,.,.,64
COc1ccc(-c2nn[nH]n2)cc1OC,.,.,.,.,.,.
CCc1cccc(CC)c1NC(=O)COC(=O)C1(c2ccc(Cl)cc2)CCCC1,.,.,.,.,.,.
C=C(C)COc1ccc(-c2[nH]ncc2Oc2ccccc2OCC)c(O)c1,.,.,.,.,.,.
Cc1cc(C(=O)COC(=O)CCc2nc3ccccc3c(=O)[nH]2)c(C)n1CC1CCCO1 (configuration not stated),.,.,/,/,/,.
Cc1ccsc1C(=O)NCC(C)(C)N1CCOCC1,.,.,.,.,.,.
N#Cc1nc(COc2ccc(F)cc2)oc1N1CCCC1,.,.,.,.,.,.
Cc1cc(S(=O)(=O)c2ccc([N+](=O)[O-])cn2)ccc1Br,55,.,.,.,.,.
COc1cc(C(C)=O)ccc1OCC(=O)Nc1ccc(C)c(S(=O)(=O)N2CCCCCC2)c1,33,53,77,.,.,.
CN(C)/C=N/c1ncc(C(=O)c2ccc3ccccc3c2)s1,.,.,.,.,.,42
COC(=O)C1(C)NC(c2ccco2)C2C(=O)N(c3ccc(C)cc3)C(=O)C21 (configuration not stated),.,.,.,.,.,.
Cc1ccc(S(=O)(=O)C=CS(=O)(=O)c2ccc(C)cc2)cc1,/,/,50,.,.,/
CCO[C@H]1OC(C(=O)NCc2nc3ccccc3[nH]2)=C[C@@H](c2ccccc2)[C@@H]1CCCO,.,.,.,.,.,.
Cc1cccc(N/N=C/c2ccccc2O)c1,.,.,.,.,.,.
Cc1cc(SCc2ccc([N+](=O)[O-])cc2)nc(=O)[nH]1,.,.,.,.,.,.
c1csc(-c2nc(NCC3CCCO3)c3ccccc3n2)c1 (configuration not stated),.,.,.,.,.,68
SMILES,CHO parental Ca,OX1R antag-1,TAAR1 antag,GalR3 antag,TAAR1 agonist,OX1R antag-2
CC(=O)Nc1nc2n(n1)C(c1ccccc1)C=C(c1ccccc1)N2 (configuration not stated),.,.,/,/,/,.
COc1ccccc1NC(=O)c1ccccc1-c1nc(-c2ccccc2OC)no1,.,.,51,.,.,55
O=c1nccc(SCc2ccc(Cl)cc2Cl)[nH]1,.,.,.,.,.,.
O=C(COC(=O)c1cc(NS(=O)(=O)c2cccs2)ccc1O)Nc1ccccc1,.,.,.,.,.,73
CC(C)(C)n1ncc2c(=O)n(Cc3cccc(Cn4cnc5c(cnn5C(C)(C)C)c4=O)c3F)cnc21,62,64,.,.,.,.
CCOC(=O)c1c(C)[nH]c2c1cc(O)c1ccccc12,.,.,.,.,.,43
